# Columns and labels:
# Type in all cases: toxicity, cell-based
# Fibroblast = assay: Incucyte cell viability with human fibroblast; conditions: 10 µM, compound concentration 10 uM; note: filed as whole numbers so only -1 and 0 and 1 occur
# HEK-293T [1] = assay: Incucyte cell viability with HEK293T; conditions: human, 10 µM, compound concentration 10 uM; note: filed as whole numbers so only -1 and 0 and 1 occur
# HEK-293T [2] = assay: Multiplex assay against HEK293T; conditions: human;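 for Population Tubulin-Different-Phenotype (%): share of the cells with healthy nuclei that show this phenotype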
# In short: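 Cells stained live at seeding with Hoechst33342, BioTracker Green Microtubule Cytoskeleton Dye, MitoTracker Red and Annexin V Alexa Fluor 680 were imaged on a CQ1 microscope at 37°C and 5% CO2 after compound addition. Their classification by CellPathfinder machine-learning gating ran from Hoechst high-intensity objects versus normal cells, to healthy, pyknosed or fragmented nuclei among normal cells, to mitotic or apoptotic among pyknosed cells. Tubulin, mitochondrial-mass and membrane-permeability phenotypes are per cents of healthy-nucleus cells.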
# [3] = 6 h, replicate number 1, timepoint 6 hours
# [4] = 12 h, replicate number 1, timepoint 12 hours
# [5] = 18 h, replicate number 1, timepoint 18 hours
# [6] = 24 h, replicate number 1, timepoint 24 hours
# [7] = 12 h, 1 µM, compound concentration 1 uM, replicate 1
# [8] = 12 h, 1 µM, compound concentration 1 uM, replicate 2
# [9] = 12 h, 10 µM, compound concentration 10 uM, replicate 1
# [10] = 12 h, 10 µM, compound concentration 10 uM, replicate 2
# [11] = 24 h, 1 µM, compound concentration 1 uM, replicate 1
# [12] = 24 h, 1 µM, compound concentration 1 uM, replicate 2
# [13] = 24 h, 10 µM, compound concentration 10 uM, replicate 1
# [14] = 24 h, 10 µM, compound concentration 10 uM, replicate 2
# [15] = 48 h, 1 µM, compound concentration 1 uM, replicate 1
# [16] = 48 h, 1 µM, compound concentration 1 uM, replicate 2
# [17] = 48 h, 10 µM, compound concentration 10 uM, replicate 1
# [18] = 48 h, 10 µM, compound concentration 10 uM, replicate 2
structure (smiles),measurement,setting,value
Cl.Cl.Nc1ncnc2c1c(-c1cccc(OCc3ccccc3)c1)cn2[C@H]1C[C@@H](CN2CCC2)C1,Growth Rate,Fibroblast; [3],0
same,Growth Rate,Fibroblast; [4],0
same,Growth Rate,Fibroblast; [5],0
same,Growth Rate,Fibroblast; [6],0
same,Growth Rate,HEK-293T [1]; [3],0
same,Growth Rate,HEK-293T [1]; [4],0
same,Growth Rate,HEK-293T [1]; [5],0
same,Growth Rate,HEK-293T [1]; [6],0
same,Population Apoptotic (%),HEK-293T [2]; [7],69%
same,Population Fragmented Nuclei (%),HEK-293T [2]; [7],13%
same,Population Healthy Nuclei (%),HEK-293T [2]; [7],17%
same,Population Hoechst High Intensity Objects (%),HEK-293T [2]; [7],24%
same,Population Membrane Permeable-Phenotype (%),HEK-293T [2]; [7],5%
same,Population Mitochondria Different-Phenotype (%),HEK-293T [2]; [7],94%
same,Population Mitotic Cells (%),HEK-293T [2]; [7],30%
same,Population Normal (%),HEK-293T [2]; [7],75%
same,Population Pyknosed Nuclei (%),HEK-293T [2]; [7],68%
same,Population Tubulin-Different-Phenotype (%),HEK-293T [2]; [7],88%
same,Total Cell Count,HEK-293T [2]; [7],270
same,Population Apoptotic (%),HEK-293T [2]; [8],56%
same,Population Fragmented Nuclei (%),HEK-293T [2]; [8],5%
same,Population Healthy Nuclei (%),HEK-293T [2]; [8],23%
same,Population Hoechst High Intensity Objects (%),HEK-293T [2]; [8],10%
same,Population Membrane Permeable-Phenotype (%),HEK-293T [2]; [8],2%
same,Population Mitochondria Different-Phenotype (%),HEK-293T [2]; [8],97%
same,Population Mitotic Cells (%),HEK-293T [2]; [8],43%
same,Population Normal (%),HEK-293T [2]; [8],89%
same,Population Pyknosed Nuclei (%),HEK-293T [2]; [8],71%
same,Population Tubulin-Different-Phenotype (%),HEK-293T [2]; [8],97%
same,Total Cell Count,HEK-293T [2]; [8],199
same,Population Fragmented Nuclei (%),HEK-293T [2]; [9],18%
same,Population Healthy Nuclei (%),HEK-293T [2]; [9],12%
same,Population Hoechst High Intensity Objects (%),HEK-293T [2]; [9],20%
same,Population Membrane Permeable-Phenotype (%),HEK-293T [2]; [9],3%
same,Population Mitochondria Different-Phenotype (%),HEK-293T [2]; [9],100%
same,Population Normal (%),HEK-293T [2]; [9],79%
same,Population Pyknosed Nuclei (%),HEK-293T [2]; [9],69%
same,Population Tubulin-Different-Phenotype (%),HEK-293T [2]; [9],84%
same,Total Cell Count,HEK-293T [2]; [9],264
same,Population Apoptotic (%),HEK-293T [2]; [10],95%
same,Population Fragmented Nuclei (%),HEK-293T [2]; [10],21%
same,Population Healthy Nuclei (%),HEK-293T [2]; [10],6%
same,Population Hoechst High Intensity Objects (%),HEK-293T [2]; [10],23%
same,Population Membrane Permeable-Phenotype (%),HEK-293T [2]; [10],9%
same,Population Mitochondria Different-Phenotype (%),HEK-293T [2]; [10],81%
same,Population Mitotic Cells (%),HEK-293T [2]; [10],4%
same,Population Normal (%),HEK-293T [2]; [10],77%
same,Population Pyknosed Nuclei (%),HEK-293T [2]; [10],71%
same,Population Tubulin-Different-Phenotype (%),HEK-293T [2]; [10],54%
same,Total Cell Count,HEK-293T [2]; [10],213
same,Population Apoptotic (%),HEK-293T [2]; [11],70%
same,Population Fragmented Nuclei (%),HEK-293T [2]; [11],14%
same,Population Healthy Nuclei (%),HEK-293T [2]; [11],18%
same,Population Hoechst High Intensity Objects (%),HEK-293T [2]; [11],25%
same,Population Membrane Permeable-Phenotype (%),HEK-293T [2]; [11],0%
same,Population Mitochondria Different-Phenotype (%),HEK-293T [2]; [11],100%
same,Population Mitotic Cells (%),HEK-293T [2]; [11],29%
same,Population Normal (%),HEK-293T [2]; [11],75%
same,Population Pyknosed Nuclei (%),HEK-293T [2]; [11],67%
same,Total Cell Count,HEK-293T [2]; [11],260
same,Population Apoptotic (%),HEK-293T [2]; [12],67%
same,Population Fragmented Nuclei (%),HEK-293T [2]; [12],7%
same,Population Healthy Nuclei (%),HEK-293T [2]; [12],43%
same,Population Hoechst High Intensity Objects (%),HEK-293T [2]; [12],5%
same,Population Membrane Permeable-Phenotype (%),HEK-293T [2]; [12],4%
same,Population Mitochondria Different-Phenotype (%),HEK-293T [2]; [12],93%
same,Population Mitotic Cells (%),HEK-293T [2]; [12],32%
same,Population Normal (%),HEK-293T [2]; [12],94%
same,Population Pyknosed Nuclei (%),HEK-293T [2]; [12],49%
same,Population Tubulin-Different-Phenotype (%),HEK-293T [2]; [12],91%
same,Total Cell Count,HEK-293T [2]; [12],213
same,Population Apoptotic (%),HEK-293T [2]; [13],92%
same,Population Fragmented Nuclei (%),HEK-293T [2]; [13],17%
same,Population Healthy Nuclei (%),HEK-293T [2]; [13],9%
same,Population Hoechst High Intensity Objects (%),HEK-293T [2]; [13],22%
same,Population Membrane Permeable-Phenotype (%),HEK-293T [2]; [13],0%
same,Population Mitochondria Different-Phenotype (%),HEK-293T [2]; [13],100%
same,Population Mitotic Cells (%),HEK-293T [2]; [13],7%
same,Population Normal (%),HEK-293T [2]; [13],77%
same,Population Pyknosed Nuclei (%),HEK-293T [2]; [13],73%
same,Population Tubulin-Different-Phenotype (%),HEK-293T [2]; [13],80%
same,Total Cell Count,HEK-293T [2]; [13],278
same,Population Apoptotic (%),HEK-293T [2]; [14],100%
same,Population Fragmented Nuclei (%),HEK-293T [2]; [14],23%
same,Population Healthy Nuclei (%),HEK-293T [2]; [14],11%
same,Population Hoechst High Intensity Objects (%),HEK-293T [2]; [14],26%
same,Population Membrane Permeable-Phenotype (%),HEK-293T [2]; [14],5%
same,Population Mitochondria Different-Phenotype (%),HEK-293T [2]; [14],89%
same,Population Mitotic Cells (%),HEK-293T [2]; [14],0%
same,Population Normal (%),HEK-293T [2]; [14],73%
same,Population Pyknosed Nuclei (%),HEK-293T [2]; [14],64%
same,Population Tubulin-Different-Phenotype (%),HEK-293T [2]; [14],68%
same,Total Cell Count,HEK-293T [2]; [14],227
same,Population Apoptotic (%),HEK-293T [2]; [15],74%
same,Population Fragmented Nuclei (%),HEK-293T [2]; [15],20%
same,Population Healthy Nuclei (%),HEK-293T [2]; [15],21%
same,Population Hoechst High Intensity Objects (%),HEK-293T [2]; [15],30%
same,Population Membrane Permeable-Phenotype (%),HEK-293T [2]; [15],0%
same,Population Mitochondria Different-Phenotype (%),HEK-293T [2]; [15],97%
same,Population Mitotic Cells (%),HEK-293T [2]; [15],25%
same,Population Normal (%),HEK-293T [2]; [15],70%
same,Population Pyknosed Nuclei (%),HEK-293T [2]; [15],57%
same,Population Tubulin-Different-Phenotype (%),HEK-293T [2]; [15],78%
same,Total Cell Count,HEK-293T [2]; [15],250
same,Population Apoptotic (%),HEK-293T [2]; [16],64%
same,Population Fragmented Nuclei (%),HEK-293T [2]; [16],6%
same,Population Healthy Nuclei (%),HEK-293T [2]; [16],71%
same,Population Hoechst High Intensity Objects (%),HEK-293T [2]; [16],11%
same,Population Membrane Permeable-Phenotype (%),HEK-293T [2]; [16],1%
same,Population Mitochondria Different-Phenotype (%),HEK-293T [2]; [16],87%
same,Population Mitotic Cells (%),HEK-293T [2]; [16],35%
same,Population Normal (%),HEK-293T [2]; [16],88%
same,Population Pyknosed Nuclei (%),HEK-293T [2]; [16],22%
same,Population Tubulin-Different-Phenotype (%),HEK-293T [2]; [16],93%
same,Total Cell Count,HEK-293T [2]; [16],263
same,Population Apoptotic (%),HEK-293T [2]; [17],93%
same,Population Fragmented Nuclei (%),HEK-293T [2]; [17],25%
same,Population Healthy Nuclei (%),HEK-293T [2]; [17],1%
same,Population Hoechst High Intensity Objects (%),HEK-293T [2]; [17],19%
same,Population Membrane Permeable-Phenotype (%),HEK-293T [2]; [17],0%
same,Population Mitochondria Different-Phenotype (%),HEK-293T [2]; [17],100%
same,Population Mitotic Cells (%),HEK-293T [2]; [17],6%
same,Population Normal (%),HEK-293T [2]; [17],80%
same,Population Pyknosed Nuclei (%),HEK-293T [2]; [17],73%
same,Population Tubulin-Different-Phenotype (%),HEK-293T [2]; [17],33%
same,Total Cell Count,HEK-293T [2]; [17],315
same,Population Apoptotic (%),HEK-293T [2]; [18],98%
same,Population Fragmented Nuclei (%),HEK-293T [2]; [18],34%
same,Population Healthy Nuclei (%),HEK-293T [2]; [18],17%
same,Population Hoechst High Intensity Objects (%),HEK-293T [2]; [18],12%
same,Population Mitotic Cells (%),HEK-293T [2]; [18],1%
same,Population Normal (%),HEK-293T [2]; [18],87%
same,Population Pyknosed Nuclei (%),HEK-293T [2]; [18],48%
same,Population Tubulin-Different-Phenotype (%),HEK-293T [2]; [18],88%
same,Total Cell Count,HEK-293T [2]; [18],234
